From ChEMBL document CHEMBL4431329, “Peripherally Selective Cannabinoid 1 Receptor (CB1R) Agonists for the Treatment of Neuropathic Pain” (J Med Chem, 2016)
Activity calls are given as the source filed them.

Tests used:
Cannabinoid receptor 1 [1] = molecular target: T1, Cannabinoid receptor 1 (Homo sapiens, UniProt P21554); assay: Displacement of [3H]-CP55940 from human CB1 receptor
Procedure, shortened: (§1)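 Radioligand displacement used [3H]-CP55940 as tracer in heterologous competition binding. Unlabeled reference ligands defined nonspecific binding. Ki was calculated by Cheng–Prusoff.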

Rattus norvegicus [2] = assay: Analgesic activity in naive Sprague-Dawley rat assessed as increase in tail flick latency at 0.3 mg/kg, ip up to 48 hrs by tail-flick assay; assay type: functional, organism-based
Procedure, shortened: (§2)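 Naïve male Sprague–Dawley rats were dosed ip (DMSO/Cremophor EL/saline) or by gavage (DMSO in 20% condensed milk). Radiant heat was aimed 3 cm from the tail tip and latency timed by photocell. Baseline was set to ~5–7 s with a 25 s cutoff. Testing ran 1 h pre-dose and up to 48 h after. Peak effect was taken minus vehicle; n = 6–8; blinded.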

Rattus norvegicus [3] = assay: Antiallodynic activity in SNE-induced mechanical allodynia naive Sprague-Dawley rat model assessed as reversible […] in hindpaw ipsilateral withdrawal threshold at 0.3 mg/kg, ip preincubated for 3 hrs followed by SNE addition; assay type: functional, organism-based
Procedure, shortened: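 Male Sprague–Dawley rats received unilateral sciatic nerve entrapment. Testing began 8 days post-surgery at 3-day intervals, dosed ip in DMSO/Cremophor EL/saline. Hindpaw withdrawal threshold (g) was read with a digital von Frey meter, 4 readings per paw at 30 s spacing, averaged. Reads were taken 1 h before and 3, 6, 24 and 48 h after dosing; n = 8; blinded; one-way RM ANOVA.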

Cannabinoid receptor 1 [4] = molecular target: T1, Cannabinoid receptor 1; assay: Agonist activity at human CB1R expressed in CHO cells by Ca2+ flux assay; assay type: functional, cell-based
Procedure, shortened: (§3)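 CHO cells stably co-expressing human CB1 or CB2 with Gαq16 were seeded at 40000/well and grown 24 h at 37 °C. They were loaded 1 h at 37 °C with Fluo-4 AM (2 μM final) in HBSS/20 mM HEPES/1% BSA/probenecid. Agonist was added after ~17 s baseline, and fluorescence (ex 488/em 525) was read each 1 s for 60 s. Runs were done 3–6 times; mean ± SEM.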

Rattus norvegicus [5] = assay: Analgesic activity in naive Sprague-Dawley rat assessed as tail flick latency at 0.1 to 10 mg/kg administered through oral gavage up to 48 hrs by tail-flick assay; assay type: functional, organism-based; procedure, shortened: as §2
[6] = Metabolic stability in Sprague-Dawley rat liver S9 fraction assessed as compound remaining at 10 uM measured at 1 hr by LC/MS analysis; assay type: ADME, subcellular; settings: s9, 1 h
Procedure, shortened: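 Compound (10 μM final, from 1 mM ethanol stock) was incubated at 37 °C in male Sprague–Dawley rat liver S9 (1 mg protein/mL). The mix held an NADPH-regenerating system (1 mM NADP, 5 mM glucose 6-phosphate, 1 U/mL G6PDH) in 50 mM KPO4 pH 7.4 with 3 mM MgCl2, preincubated 5 min. Samples at 0–120 min were methanol-extracted and analysed by LC/MS.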

Cannabinoid receptor 2 [7] = molecular target: T2, Cannabinoid receptor 2 (Homo sapiens, UniProt P34972); assay: Displacement of [3H]-CP55940 from human CB2 receptor; procedure, shortened: as §1
[8] = Toxicity in naive Sprague-Dawley rat assessed as hypothermia at 0.1 to 10 mg/kg administered through oral gavage after 2 to 48 hrs by core temperature test; assay type: organism-based; settings: in vivo
Procedure, shortened: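 Naïve rats were acclimated to a restrainer (two 5-min sessions 20 min apart). Core temperature was taken before and 2, 6, 24 and 48 h after ip (DMSO/Cremophor EL/saline) or oral gavage (DMSO in 20% condensed milk) dosing. Dose-response points are mean peak effect minus vehicle; n = 6–8 rats; blinded.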

[9] = Metabolic stability in Sprague-Dawley rat plasma assessed as compound remaining at 10 uM measured at 1 hr by LC/MS analysis; assay type: ADME, cell-free
Procedure, shortened: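 Compound (10 μM final, from 1 mM ethanol stock) was incubated in male Sprague–Dawley rat plasma at 37 °C. Aliquots taken at 0, 30 and 60 min were extracted with 3 volumes methanol and centrifuged. Supernatants were analysed by LC/MS.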

Cannabinoid receptor 2 [10] = molecular target: T2, Cannabinoid receptor 2; assay: Agonist activity at human CB2R expressed in CHO cells by Ca2+ flux assay; assay type: functional, cell-based; procedure, shortened: as §3
[11] = Toxicity in naive Sprague-Dawley rat assessed as motor incoordination at 0.1 to 10 mg/kg administered through oral gavage after 2 to 48 hrs by rotarod test; assay type: organism-based; settings: in vivo
Procedure, shortened: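 Rats were trained 72 h earlier (3 sessions, 24 h apart) to stay ≥180 s on an accelerating rotarod (4–40 rev over 5 min). Time on rod was recorded to a 3 min cutoff, 1 h pre-dose and 2, 6, 24 and 48 h after ip or oral gavage dosing. Values are peak effect minus vehicle; n = 6–8; blinded.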

[12] = Toxicity in naive Sprague-Dawley rat assessed as immobility at 0.1 to 10 mg/kg administered through oral gavage after 2 to 48 hrs by catalepsy ring test; assay type: organism-based; settings: in vivo
Procedure, shortened: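 In the ring immobility test, forepaws were placed on a 12 cm horizontal ring with hindpaws just touching the bench. Time to move off was recorded, 100 s cutoff. Testing was pre-dose and 2, 6, 24 and 48 h after ip or oral gavage dosing. Values are peak effect minus vehicle; n = 6–8; blinded.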

[13] = Efflux ratio of permeability in MDCK cells expressing mdr1 at 10 uM by mass spectroscopic analysis; assay type: ADME, cell-based, Canis lupus familiaris; settings: dog
Procedure, shortened: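 MDCK-mdr1 monolayers were grown 4 days on Transwell filters in DMEM/F12 with 10% FBS. Compound (10 μM) was added apically in HBSS with 25 mM D-glucose, HEPES pH 7.4, and incubated 1 h at 37 °C. Apical and basal samples were quantified by LC-MS/MS (MRM). Values are the average of 2–3 measurements.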

Cannabinoid receptor 1 [14] = molecular target: Cannabinoid receptor 1 (Rattus norvegicus, UniProt P20272); assay: Displacement of [3H]-CP55940 from rat CB1 receptor
Sequence of Cannabinoid receptor 1 (Rattus norvegicus, UniProt P20272) (P20272 whole entry): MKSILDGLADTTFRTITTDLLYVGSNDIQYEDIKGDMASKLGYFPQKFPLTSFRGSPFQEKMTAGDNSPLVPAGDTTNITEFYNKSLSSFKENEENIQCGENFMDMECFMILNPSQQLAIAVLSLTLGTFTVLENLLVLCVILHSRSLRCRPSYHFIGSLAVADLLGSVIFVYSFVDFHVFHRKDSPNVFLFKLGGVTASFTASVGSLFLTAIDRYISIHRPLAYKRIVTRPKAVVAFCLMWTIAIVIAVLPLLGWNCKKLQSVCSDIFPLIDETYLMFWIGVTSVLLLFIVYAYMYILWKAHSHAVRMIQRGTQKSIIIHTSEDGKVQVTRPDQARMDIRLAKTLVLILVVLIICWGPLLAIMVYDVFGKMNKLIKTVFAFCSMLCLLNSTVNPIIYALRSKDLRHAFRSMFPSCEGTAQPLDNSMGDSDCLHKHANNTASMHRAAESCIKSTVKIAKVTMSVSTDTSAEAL

T2 sequence (P34972 whole entry): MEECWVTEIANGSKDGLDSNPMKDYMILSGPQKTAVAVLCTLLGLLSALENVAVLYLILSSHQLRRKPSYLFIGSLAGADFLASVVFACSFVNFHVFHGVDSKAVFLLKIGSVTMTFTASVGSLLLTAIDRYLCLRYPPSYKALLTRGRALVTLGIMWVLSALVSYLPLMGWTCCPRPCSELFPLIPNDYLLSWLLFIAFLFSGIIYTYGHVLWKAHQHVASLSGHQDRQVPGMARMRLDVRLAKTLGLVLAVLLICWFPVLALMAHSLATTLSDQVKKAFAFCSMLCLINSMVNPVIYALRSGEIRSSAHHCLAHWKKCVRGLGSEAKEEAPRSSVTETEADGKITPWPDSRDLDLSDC
T1 sequence (P21554 whole entry): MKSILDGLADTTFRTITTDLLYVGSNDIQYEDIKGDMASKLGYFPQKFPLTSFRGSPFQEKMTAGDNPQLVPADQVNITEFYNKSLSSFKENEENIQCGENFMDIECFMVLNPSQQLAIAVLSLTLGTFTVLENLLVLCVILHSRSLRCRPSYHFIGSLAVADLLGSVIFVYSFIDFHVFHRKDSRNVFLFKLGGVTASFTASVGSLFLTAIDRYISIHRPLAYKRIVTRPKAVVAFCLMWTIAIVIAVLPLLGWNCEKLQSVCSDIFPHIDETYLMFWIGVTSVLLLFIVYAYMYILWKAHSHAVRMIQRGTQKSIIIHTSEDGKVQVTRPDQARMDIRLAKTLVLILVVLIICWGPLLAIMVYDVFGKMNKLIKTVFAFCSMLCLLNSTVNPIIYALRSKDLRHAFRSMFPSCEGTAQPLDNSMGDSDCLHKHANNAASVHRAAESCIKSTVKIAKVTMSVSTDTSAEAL

O=C(O)CCCn1cc(C(=O)c2cccc3ccccc23)c2ccccc21 gave a Ki (Cannabinoid receptor 1 [1]) greater than 10000 nM.
CCCCCCC1=C/C(=C\c2ccccc2)c2ccccc21 showed a Ki (Cannabinoid receptor 1 [1]) of 4410 nM.
For COc1ccc(/C=C2\C=C(CCN3CCOCC3)c3ccccc32)c2ccccc12, the Activity (Rattus norvegicus [2]) was “Active”, the Activity (Rattus norvegicus [3]) was “Active” and the EC50 (Cannabinoid receptor 1 [4]) was 196 nM. For the same compound, the Emax (Cannabinoid receptor 1 [4]) was 114%, the Activity (Rattus norvegicus [5]) was “Active” and the Stability [6] was 43%. For the same compound, the Ki (Cannabinoid receptor 2 [7]) was 4.07 nM, the Activity [8] was “Non-Toxic” and the Stability [9] was 100%. For the same compound, the EC50 (Cannabinoid receptor 2 [10]) was 194 nM, the Emax (Cannabinoid receptor 2 [10]) was 52% and the Activity [11] was “Non-Toxic”. The Activity [12] was “Non-Toxic”.
Compound C1=C(CCN2CCOCC2)c2ccccc2/C1=C/c1ccc2c3c(cccc13)CC2 has a Ratio [13] of 0.0014, an EC50 (Cannabinoid receptor 2 [10]) of 594 nM and an Emax (Cannabinoid receptor 2 [10]) of 20%.
With COc1ccc(C(=O)c2c(C)n(CCN3CCOCC3)c3ccccc23)cc1 [PRAVADOLINE] the Ki (Cannabinoid receptor 1 [14]) was 2510 nM.
